Laboratory results: ChEMBL document CHEMBL4428026, “Discovery of New Monocarbonyl Ligustrazine-Curcumin Hybrids for Intervention of Drug-Sensitive and Drug-Resistant Lung Cancer” (J Med Chem, 2016)
pIC50: −log10 of the molar value. The source made the active and inactive calls. The calls are words filed in the database; no cut-off is given here.

Columns and labels:
[1] = Acute toxicity in ICR mouse assessed as survival at 400 mg/kg, ip measured on day 14; type: organism-based; settings: in vivo
Summary of the method: (§1)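 Male and female ICR mice (7 weeks), randomized, 10 per group, given one intraperitoneal dose at 200, 250, 300, 350, 400 or 450 mg/kg. Animals were watched for abnormal behaviour and deaths up to two weeks. Deaths were tallied at 1 h, 4 h, day 3 and days 4-14, with survival on day 14. LD50 was calculated with 95% confidence limits.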

[2] = Acute toxicity in ICR mouse assessed as survival at 300 mg/kg, ip measured on day 14; type: organism-based; settings: in vivo; summary of the method: as §1
[3] = system: A549; test: Induction of apoptosis in human A549 cells assessed as increase in Bax to Bcl2 ratio at 2.1 to 4.2 uM after 24 hrs by Western blot method; type: functional, cell-based
Summary of the method: (§2)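 Cells were plated at 1 × 10^6/well overnight, then treated 24 h with vehicle DMSO (0.1%, v/v) or compound (A549, 2.1 or 4.2 µM; A549/DDP, 0.6 or 1.2 µM). Lysis was at 4 °C. Lysates were run on SDS-PAGE (7.5% gel, 20 µg/lane) and immunoblotted with ECL detection; phospho-Akt Ser473 and phospho-ERK Thr202/Tyr204 were probed. Bands were normalized to GAPDH (TrxR, Trx) or β-actin. Three independent experiments were run.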

[4] = Toxicity in BALB/c nude mouse xenografted with human A549/CDDP cells assessed as body weight at 40 mg/kg, ip administered daily for 15 consecutive days measured on day 1 (reference value: 19.3 +/- 1.55 g); type: organism-based; settings: in vivo
[5] = system: A549/CDDP; test: Decrease in P-gp expression in human A549/CDDP cells at 0.6 to 1.2 uM after 24 hrs by Western blot method; type: functional, cell-based
Summary of the method: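 A549/DDP cells were treated for 24 h with vehicle DMSO (0.1%, v/v) or 0.6 or 1.2 µM compound. Lysates were run on SDS-PAGE (7.5% gel, 20 µg/lane), blotted to PVDF and probed with anti-P-gp, with detection by ECL. P-gp was normalized to β-actin. Three independent experiments were run.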

[6] = system: A549/CDDP; test: Effect on ERK expression in human A549/CDDP cells at 0.6 to 1.2 uM after 24 hrs by Western blot method; type: functional, cell-based; summary of the method: as §2
[7] = system: A549; test: Decrease in Trx expression in human A549 cells at 2.1 to 4.2 uM after 24 hrs by Western blot method; type: functional, cell-based; summary of the method: as §2
[8] = Toxicity in BALB/c nude mouse xenografted with human A549/CDDP cells assessed as body weight at 20 mg/kg, ip administered daily for 15 consecutive days measured on day 15 (reference value: 21 +/- 1.28 g); type: organism-based; settings: in vivo
[9] = Antiproliferative activity against human LTEP-G2 cells after 72 hrs by MTT assay; type: functional, cell-based
Summary of the method: (§3)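 Cells (A549, A549/DDP, SPC-A-1, LTEP-G-2, non-tumor bronchial epithelial HBE) were exposed in triplicate to vehicle or compound for 72 h. MTT (5 mg/mL in PBS) was then added for 4 h, formazan was dissolved in DMSO, and absorbance was read at 570 nm. IC50 values were derived from viability.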

[10] = molecular target: T1, Thioredoxin reductase (Homo sapiens, UniProt Q16881+Q9NNW7+Q86VQ6); test: Inhibition of thioredoxin reductase (unknown origin) after 2 hrs by DTNB dye based microplate spectrophotometry; type: protein assay
Summary of the method: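 NADPH-reduced TrxR (0.16 µM) was preincubated in triplicate with vehicle DMSO (0.1%, v/v) or varying compound concentrations for 2 h. It was then reacted with 2 mM DTNB and 200 µM NADPH for 3 min, and absorbance was read at 412 nm. IC50 was derived.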

[11] = molecular target: T1, Thioredoxin reductase; test: Inhibition of thioredoxin reductase in human A549 cells by DTNB dye based microplate spectrophotometry; type: cell-based
Summary of the method: (§4)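 A549 or A549/DDP cells were treated with varying compound concentrations for 24 h, then harvested, homogenized and centrifuged. Protein (50 µg) was reacted in triplicate with NADPH and DTNB in TE buffer at 37 °C for 1 h, and TNB was read at 412 nm. Activity was taken from a purified-TrxR standard curve, and IC50 was derived.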

[12] = Toxicity in BALB/c nude mouse xenografted with human A549/CDDP cells assessed as body weight at 40 mg/kg, ip administered daily for 15 consecutive days measured on day 15 (reference value: 21 +/- 1.28 g); type: organism-based; settings: in vivo
Summary of the method: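 Athymic BALB/c nude mice of both sexes, 4-5 weeks, inoculated subcutaneously with A549/DDP cells (1 × 10^7/mouse). Once tumors reached 180-200 mm3, mice were randomized and given ip dosing daily for 15 consecutive days. Vehicle was PBS/DMSO/cremophor-EL (8:1:1), given at the same volume to controls. Body weight was recorded on day 1 and day 15. Reported as mean ± SD, n = 8.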

[13] = system: A549/CDDP; test: Effect on NFkappaB expression in human A549/CDDP cells at 0.6 to 1.2 uM after 24 hrs by Western blot method; type: functional, cell-based; summary of the method: as §2
[14] = molecular target: ATP-dependent translocase ABCB1 (Homo sapiens, UniProt P08183); test: Inhibition of P-gp ATPase activity in human A549/CDDP cells at 40 uM by luminescence assay (reference value: 706683 +/- 23554 RLU); type: cell-based
[15] = molecular target: T1, Thioredoxin reductase; test: Inhibition of thioredoxin reductase in human A549/CDDP cells by DTNB dye based microplate spectrophotometry; type: cell-based; summary of the method: as §4
[16] = system: A549/CDDP; test: Induction of apoptosis in human A549/CDDP cells assessed as increase in Bax expression at 0.6 to 1.2 uM after 24 hrs by Western blot method; type: functional, cell-based; summary of the method: as §2
[17] = Cytotoxicity against NHBE cells after 72 hrs by MTT assay; type: cell-based; settings: Homo sapiens; summary of the method: as §3
[18] = Acute toxicity in ICR mouse assessed as survival at 450 mg/kg, ip measured on day 14; type: organism-based; settings: in vivo; summary of the method: as §1
[19] = system: A549; test: Inhibition of NFkappaB phosphorylation in human A549 cells at 2.1 to 4.2 uM after 24 hrs by Western blot method; type: cell-based; summary of the method: as §2
[20] = system: A549/CDDP; test: Induction of apoptosis in human A549/CDDP cells assessed as increase in Bax to Bcl2 ratio at 0.6 to 1.2 uM after 24 hrs by Western blot method; type: functional, cell-based; summary of the method: as §2
[21] = Acute toxicity in ICR mouse assessed as survival at 250 mg/kg, ip measured on day 14; type: organism-based; settings: in vivo; summary of the method: as §1
[22] = system: A549; test: Induction of ROS generation in human A549 cells 2.1 to 4.2 uM after 60 mins by DHE staining-based fluorescence assay in presence of NAC; type: functional, cell-based
[23] = system: A549; test: Induction of apoptosis in human A549 cells assessed as increase in cleaved caspase 3 level at 2.1 to 4.2 uM after 24 hrs by Western blot method; type: functional, cell-based; summary of the method: as §2
[24] = system: A549/CDDP; test: Induction of apoptosis in human A549/CDDP cells assessed as increase in cleaved PARP level at 0.6 to 1.2 uM after 24 hrs by Western blot method; type: functional, cell-based; summary of the method: as §2
[25] = system: A549/CDDP; test: Induction of apoptosis in human A549/CDDP cells at 0.6 to 1.2 uM after 24 hrs by annexin V-FITC/propidium iodide staining-based flow cytometry; type: functional, cell-based
Summary of the method: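 Cells were seeded at 1 × 10^5/well and treated 24 h with DMSO (1%) or compound. They were then washed in PBS, stained with FITC-Annexin V and propidium iodide, and apoptotic fractions were quantified by flow cytometry.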

Sequence of ATP-dependent translocase ABCB1 (P08183 whole entry): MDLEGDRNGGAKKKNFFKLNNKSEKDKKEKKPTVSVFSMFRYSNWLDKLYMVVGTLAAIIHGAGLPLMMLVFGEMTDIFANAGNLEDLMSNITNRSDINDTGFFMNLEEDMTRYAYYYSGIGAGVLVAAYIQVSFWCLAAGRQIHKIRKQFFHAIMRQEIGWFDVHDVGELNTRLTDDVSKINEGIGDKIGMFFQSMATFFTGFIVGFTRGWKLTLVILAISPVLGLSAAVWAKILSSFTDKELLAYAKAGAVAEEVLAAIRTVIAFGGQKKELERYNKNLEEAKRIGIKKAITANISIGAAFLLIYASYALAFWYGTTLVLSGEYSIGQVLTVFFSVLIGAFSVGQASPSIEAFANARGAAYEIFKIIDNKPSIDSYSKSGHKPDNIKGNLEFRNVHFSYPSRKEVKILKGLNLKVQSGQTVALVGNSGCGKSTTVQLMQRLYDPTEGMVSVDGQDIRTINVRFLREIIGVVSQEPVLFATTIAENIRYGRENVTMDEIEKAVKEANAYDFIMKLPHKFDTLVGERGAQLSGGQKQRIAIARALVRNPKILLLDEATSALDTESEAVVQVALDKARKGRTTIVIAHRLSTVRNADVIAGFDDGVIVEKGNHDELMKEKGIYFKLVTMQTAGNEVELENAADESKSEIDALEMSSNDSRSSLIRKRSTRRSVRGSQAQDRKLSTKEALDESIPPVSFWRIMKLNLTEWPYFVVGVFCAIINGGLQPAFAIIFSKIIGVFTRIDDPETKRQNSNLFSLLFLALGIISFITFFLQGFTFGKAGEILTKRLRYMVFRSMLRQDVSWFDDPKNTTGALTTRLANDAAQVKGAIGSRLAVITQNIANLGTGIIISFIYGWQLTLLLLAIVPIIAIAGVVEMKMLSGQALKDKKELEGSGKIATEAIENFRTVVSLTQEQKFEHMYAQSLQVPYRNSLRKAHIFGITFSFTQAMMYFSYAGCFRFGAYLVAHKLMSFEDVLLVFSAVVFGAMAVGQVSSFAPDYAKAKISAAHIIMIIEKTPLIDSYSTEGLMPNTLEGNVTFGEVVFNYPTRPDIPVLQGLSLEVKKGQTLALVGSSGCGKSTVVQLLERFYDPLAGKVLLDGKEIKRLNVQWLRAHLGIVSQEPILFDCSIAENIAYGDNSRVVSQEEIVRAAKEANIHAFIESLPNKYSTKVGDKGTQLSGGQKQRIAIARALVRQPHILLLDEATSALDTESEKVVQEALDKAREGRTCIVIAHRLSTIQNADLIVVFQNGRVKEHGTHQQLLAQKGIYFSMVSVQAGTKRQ

## COc1cc(/C=C/C(=O)/C=C/c2nc(C)c(C)nc2C)ccc1O
[1]
  survival at 14 day: 10%
[2]
  survival at 14 day: 50%
[3]
  Activity: Active
[4]
  Activity: 19.9 g
[5]
  Activity: Active
[6]
  Activity: inactive
[7]
  Activity: Active
[8]
  Activity: 18.6 g
[9]
  pIC50: 5.54
[10]
  IC50: 2950 nM
[11]
  IC50: 1490 nM
[12]
  Activity: 19.6 g
[13]
  Activity: inactive
[14]
  Activity: 761592 RLU
[15]
  IC50: 1220 nM
[16]
  Activity: Active
[17]
  pIC50: 4.67
[18]
  survival at 14 day: 0%
[19]
  inhibition: Active
[20]
  Activity: Active
[21]
  survival at 14 day: 60%
[22]
  Activity: inactive
[23]
  Activity: Active
[24]
  Activity: Active
[25]
  Activity: Active
